TAAR1 agonist: agonists of human TAAR1; activation, % at 3 µM; CHO RD-HGA16 TAAR1, Fluo-8 calcium fluorescence; vehicle wells 0%, saturating PEA agonist 100%; AID 624467; 360,000 compounds, 0.99% hits;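 active = activation above the mean activation of all test compounds in the run plus 3 SD, cut at about 38% in these data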
Target sequence (Q96RJ0 whole entry, looked up): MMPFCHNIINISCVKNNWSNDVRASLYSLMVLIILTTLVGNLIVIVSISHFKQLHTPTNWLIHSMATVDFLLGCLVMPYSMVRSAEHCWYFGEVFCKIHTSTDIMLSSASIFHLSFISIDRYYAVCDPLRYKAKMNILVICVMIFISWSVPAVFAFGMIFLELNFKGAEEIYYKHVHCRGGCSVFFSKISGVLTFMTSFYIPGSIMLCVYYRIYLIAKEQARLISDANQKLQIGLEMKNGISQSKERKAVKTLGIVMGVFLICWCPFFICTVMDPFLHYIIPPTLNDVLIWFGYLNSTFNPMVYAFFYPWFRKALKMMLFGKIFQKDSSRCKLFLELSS
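Signal – calcium-sensitive Fluo-8 signal, excitation 470-495, emission 515-575 nm · System – RD-HGA16 (CHO) cells co-expressing Gα16 and hTAAR1 · Incubation – 17-24 h seeding, 75 min 37 °C dye, 30 min RT · Compound dosing – 3 µM single concentration · Repeats – no replicates (n 1)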
CHO parental Ca: counter-screen for OX1R antagonists: effect in parental CHO cells; 330,000 compounds, 0.63% hits; parental CHO-K1, ATP-induced calcium, Fluo-8 fluorescence; inhibition, % at 5.6 µM;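 active = inhibition above that plate's mean sample inhibition plus 3 SD, cut at about 26% in these data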
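Test system: parental CHO cells; detection: calcium-sensitive Fluo-8 fluorescence; evaluation: percent inhibition of calcium signal; also added: ATP as calcium-mobilizing challenge; repeats: one well per compound; control set: ATP-challenged DMSO wells low, unchallenged DMSO wells high; compound: single nominal dose of 5.6 µM per compound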
TAAR1 antagonist: antagonists of human TAAR1 | Q96RJ0 | CHO RD-HGA16 TAAR1, Fluo-8 calcium fluorescence, antagonist | inhibition, % at 3 µM | 360,000 compounds, 1.5% hits;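 active = inhibition above a per-plate cutoff, the mean inhibition of test compounds on that plate plus 3 SD, cut at about 49% in these data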
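System: CHO RD-HGA16 cells bearing hTAAR1. Reagent: EC80 β-phenethylamine stimulus. Schedule: seeding 17-24 h prior, 75-min 37 °C, 30-min RT dye loading. Signal: Fluo-8 intracellular calcium dye fluorescence, real-time kinetic reads. Read-out: % inhibition from peak post-agonist over basal fluorescence ratio. Benchmarks: vehicle wells and EC80 agonist wells. Replicates: n of 1.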
GalR3 antagonist: blocks the human galanin receptor 3; inhibition, % at 3 µM; AID 651719; 360,000 compounds, 0.44% hits; HEK293 GalR3-CNG cAMP membrane potential fluorescence; galR3 body fused to GalR1 C-terminus;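 active = inhibition above the screen-wide average plus 3 SD, cut at about 13% in these data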;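 also: forskolin and galanin both at EC90 stimulate the cells; cAMP rise reported by CNG channel membrane potential dye signal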
OX1R antag-1: antagonists of human orexin 1 receptor; 330,000 compounds, 0.43% hits; CHO/OX1R cells, Fluo-8 calcium fluorescence, orexin A; inhibition, % at 5 µM;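 active = inhibition above its plate's threshold, mean inhibition of all tested compounds on the plate plus 3 SD, cut at about 37% in these data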
OX1R antag-2: OX1R (human) antagonism | O43613 | OX1R-expressing cells, FRET antagonist read-out | inhibition, % at 6.6 µM | 330,000 compounds, 1.8% hits | AID 485270; in the data active = inhibition mostly above about 38%, no sharp cut-off; inactive = mostly below about 40%
TAAR1 ag confirm: human TAAR1 agonism, confirmed; shares compounds with TAAR1 agonist; CHO RD-HGA16 TAAR1, Fluo-8 calcium fluorescence; scaled: DMSO 0%, maximal phenethylamine 100%; activation, % at 3 µM; 2,400 compounds, 82% hits;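 active = activation above a cutoff set at the run's mean compound activation plus 3 SD, cut at about 39% in these data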
Ga16 nonsel ag: counter-screen for TAAR1 agonists: nonselective agonists in parental cells; shares compounds with TAAR1 agonist; CHO-Ga16 parental, Fluo-8 calcium fluorescence; normalized to maximal ATP response, DMSO zero; activation, % at 3 µM; 2,400 compounds, 50% hits;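 active = activation above the run cutoff, the mean activation over all tested wells plus 3 SD, cut at about 12% in these data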
TAAR1 desensitize: TAAR1 response desensitization, agonist counter-screen; CHO RD-HGA16 hTAAR1, Fluo-8 calcium, beta-PEA response inhibition; shares compounds with TAAR1 agonist; 2,400 compounds, 46% hits; AID 651951; inhibition, % at 3 µM;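 active = inhibition above the run cutoff, the mean inhibition of all test compounds plus 3 SD, cut at about 49% in these data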;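 also: beta-PEA stimulus applied at its EC80; loss of beta-PEA calcium signal after compound pretreatment read as receptor desensitization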
Ga16 antag count: nonselective Ga16 antagonist in TAAR1 agonist counter-screen; shares compounds with TAAR1 agonist; CHO-Ga16 ATP-induced calcium, Fluo-8 fluorescence; inhibition, % at 3 µM; 2,400 compounds, 39% hits; AID 651952;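 active = inhibition above the plate's mean compound inhibition plus 3 SD, computed per plate, cut at about 22% in these data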
Of the large screens only hits and unclear results are named; the others gave an inactive call (follow-up assays come after a bar, where shown). Compounds with a hit are over-represented: about 4.3% of the library has one in this group of screens.

O=C(Nc1ccccc1C(=O)NCCN1CCOCC1)c1cccc([N+](=O)[O-])c1	none
O=C(N/N=C/c1cc([N+](=O)[O-])cc(Br)c1O)C12CC3CCC(CC(C3)C1)C2	TAAR1 agonist 50 | TAAR1 ag confirm 66 | Ga16 nonsel ag 54 | TAAR1 desensitize inactive | Ga16 antag count inactive
CN1CCN(c2ccc(NC(=O)c3cccc(OCc4ccccc4)c3)cc2)CC1	TAAR1 agonist 54 | TAAR1 ag confirm 60 | Ga16 nonsel ag inactive | TAAR1 desensitize 71 | Ga16 antag count inactive
CCOc1ccc(-c2c(C(=O)N/N=C/c3cccs3)nnn2-c2nonc2N)cc1	TAAR1 agonist 96 | TAAR1 ag confirm 127 | Ga16 nonsel ag 80 | TAAR1 desensitize 60 | Ga16 antag count 32
Cc1cccc(OCCCN2CCC(C(O)(c3ccccc3)c3ccccc3)CC2)c1	TAAR1 agonist 41 (no result: CHO parental Ca, OX1R antag-1, OX1R antag-2) | TAAR1 ag confirm inactive | Ga16 nonsel ag 16 | TAAR1 desensitize inactive | Ga16 antag count 30
Cc1ccc(S(=O)(=O)NC(=O)NCCc2ccccc2)cc1	TAAR1 agonist 71 | TAAR1 ag confirm 81 | Ga16 nonsel ag inactive | TAAR1 desensitize inactive | Ga16 antag count inactive
CCc1ccc2nc(N(CCCN(C)C)C(=O)c3ccc(S(=O)(=O)N4CCCC4)cc3)sc2c1	none
CC(C)CCCCCCCCc1cccc(O)c1C(=O)O	TAAR1 agonist 130, TAAR1 antagonist 98 (no result: CHO parental Ca, OX1R antag-1, OX1R antag-2) | TAAR1 ag confirm 114 | Ga16 nonsel ag 89 | TAAR1 desensitize 104 | Ga16 antag count 92
NC(=O)Nc1ccc(C(=O)OCC(=O)c2c[nH]c3ccccc23)cc1	TAAR1 agonist 47.7 | TAAR1 ag confirm 59.1 | Ga16 nonsel ag inactive | TAAR1 desensitize inactive | Ga16 antag count inactive
NNC(=S)NCCc1ccccc1	none (no result: TAAR1 agonist, TAAR1 antagonist) | Ga16 nonsel ag inactive | Ga16 antag count inactive
O=C(NCCc1ccccc1F)[C@@H]1CSC2c3ccccc3C(=O)N21 (some centres not stated)	TAAR1 agonist 60 | TAAR1 ag confirm 65 | Ga16 nonsel ag inactive | TAAR1 desensitize inactive | Ga16 antag count inactive
Cc1cccc(-c2cc3nc(C)cc(N4CC(C)CC(C)C4)n3n2)c1 (configuration not stated)	TAAR1 agonist 70 | TAAR1 ag confirm 82 | Ga16 nonsel ag inactive | TAAR1 desensitize inactive | Ga16 antag count inactive
CCc1ncn(CCc2ccccc2OC)c1C(C)C	TAAR1 agonist 53 (no result: CHO parental Ca, OX1R antag-1, OX1R antag-2) | TAAR1 ag confirm 63 | Ga16 nonsel ag inactive | TAAR1 desensitize inactive | Ga16 antag count inactive
O=C(Nc1ccccc1)Nc1ccc2nnsc2c1	none
O=C(NCC(=O)N1CCCCCC1)c1ccc(Cl)cc1	none
Cc1ccc(NC(=S)NC(=O)Cc2ccccc2)c(O)c1	TAAR1 agonist 66 (no result: CHO parental Ca, OX1R antag-1, OX1R antag-2) | TAAR1 ag confirm 73 | Ga16 nonsel ag 27 | TAAR1 desensitize inactive | Ga16 antag count 24
Cc1ccc2c(c1)-n1c(nc3ccc(C)cc3c1=O)C(Cc1ccccc1)NC2=O (configuration not stated)	none (no result: TAAR1 agonist, TAAR1 antagonist, GalR3 antagonist)
Cc1ccc(Oc2ccc(Oc3ccc(C)cc3)nn2)cc1	TAAR1 agonist 66, CHO parental Ca 27, TAAR1 antagonist 68 | TAAR1 ag confirm inactive | Ga16 nonsel ag 17 | TAAR1 desensitize inactive | Ga16 antag count inactive
CCCCN(C(=O)c1cccc(-n2cccc2)c1)c1c(N)n(Cc2ccccc2)c(=O)[nH]c1=O	none
Cc1nc(NC(=O)CSc2nnc(C3CC3)n2N)c(Cl)cc1Cl	none

Compound activity from PubChem BioAssay.
